Test results as given in ChEMBL document CHEMBL1143879, “Identification of novel series of human CCR1 antagonists” (Bioorg Med Chem Lett, 2008).

Key:
[1] = molecular target: T1, C-C chemokine receptor type 1 (Homo sapiens, UniProt P32246); assay: Displacement of [125I]MIP1-alpha from human CCR1 receptor expressed in THP1 cells; assay type: cell-based, THP-1
T1 sequence (P32246 whole entry): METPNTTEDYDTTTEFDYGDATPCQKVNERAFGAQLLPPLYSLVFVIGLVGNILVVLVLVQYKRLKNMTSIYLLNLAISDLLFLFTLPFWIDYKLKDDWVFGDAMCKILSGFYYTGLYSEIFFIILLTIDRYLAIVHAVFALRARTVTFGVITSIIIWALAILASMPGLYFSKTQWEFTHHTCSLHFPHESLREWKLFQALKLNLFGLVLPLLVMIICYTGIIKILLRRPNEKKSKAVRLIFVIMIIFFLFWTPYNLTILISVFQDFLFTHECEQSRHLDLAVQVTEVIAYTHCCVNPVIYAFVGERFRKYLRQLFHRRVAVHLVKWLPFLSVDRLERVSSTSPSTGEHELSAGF
In short: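 THP-1 cells expressing CCR1, washed in PBS, at 5 × 10⁶/ml with compound or vehicle and 50 pM human [¹²⁵I]MIP-1α. Binding buffer: 50 mM Hepes pH 7.4, 5 mM MgCl₂, 1 mM CaCl₂, 0.5% BSA. Incubated 90 min at room temperature, then filtered on PEI-coated glass fibre and washed with buffer plus 0.5 M NaCl. Bound counts by scintillation. IC50, mean of triplicates in one experiment.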

[2] = test system: THP-1; assay: Inhibition of CCL3-induced chemotaxis in human THP1 cells after 2 hrs; assay type: functional, cell-based; settings: THP-1, 2 h
In short: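 Calcein-labelled THP-1 cells washed in RPMI-1640 and resuspended at 5 × 10⁶/ml. Preincubated 30 min at 37 °C with compound or DMSO, then placed above a 5 µm polycarbonate filter in a Boyden chamber. The lower wells held 0.5 nM human MIP-1α with or without compound. Chamber incubated 2 h at 37 °C.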

[3] = molecular target: T1, C-C chemokine receptor type 1; assay: Antagonist activity at human CCR1 receptor expressed in THP1 cells assessed as human MIP-1-alpha-stimulated intracellular calcium level by FLIPR assay; assay type: functional, cell-based, THP-1
In short: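 THP-1 cells in RPMI-1640 at 2 × 10⁶/ml, mixed 1:1 with calcium dye buffer, loaded 30 min at 37 °C with 2.5 mM probenecid. Cells spun down, resuspended in RPMI-1640 with 0.1% BSA and plated at 1.5 × 10⁵/well with or without compound. Stimulated with 5 nM human MIP-1α; intracellular Ca²⁺ change read by FLIPR. IC50, mean of at least two independent experiments.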

[4] = Selectivity for human CCR1 receptor over CCR4 receptor

SMILES	IC50 [1]	IC50 [2]	IC50 [3]	Selectivity ratio [4]
O=S(=O)(NCCCN1CCC(O)(c2ccc(Cl)cc2)CC1)c1ccccc1-c1ccccc1	0.6 µM	0.151 µM	0.084 µM	
O=S(=O)(NCCCN1CCC(O)(c2ccc(Cl)cc2)CC1)c1ccccc1-c1cccs1	0.24 µM	0.296 µM	0.23 µM	> 100
O=S(=O)(c1ccccc1)N1CCC(N2CCC(O)(c3ccc(Cl)cc3)CC2)CC1	1.27 µM		1.24 µM	> 100
CSc1ccc(C2(O)CCN(C3CCN(S(=O)(=O)c4ccccc4Cl)CC3)CC2)cc1	> 10 µM		7.98 µM	
O=S(=O)(c1ccccc1Cl)N1CCC(N2CCC(O)(c3cccc(Cl)c3)CC2)CC1	7 µM		6.21 µM	
O=S(=O)(c1ccccc1Cl)N1CCC(N2CCC(O)(c3ccc(Cl)c(F)c3)CC2)CC1	0.43 µM		0.61 µM	
O=S(=O)(NCCCN1CCC(O)(c2ccc(Cl)cc2)CC1)c1ccc(Cl)cc1	0.8 µM		0.37 µM	
CC(C)(C)c1ccc(C2(O)CCN(C3CCN(S(=O)(=O)c4ccccc4Cl)CC3)CC2)cc1	> 10 µM		> 10 µM	

Further lines, results first:

IC50 [1]	IC50 [2]	IC50 [3]	Selectivity ratio [4]	SMILES
0.09 µM	0.042 µM	0.09 µM	> 100	O=S(=O)(c1ccccc1Br)N1CCC(N2CCC(O)(c3ccc(Cl)cc3)CC2)CC1
0.2 µM	0.183 µM	0.13 µM		O=S(=O)(c1ccccc1Cl)N1CCC(N2CCC(O)(c3ccc(Cl)cc3)CC2)CC1
0.44 µM		0.18 µM		O=S(=O)(c1ccccc1Cl)N1CCC(N2CCC(O)(c3ccc(Br)cc3)CC2)CC1
0.4 µM		0.13 µM		O=S(=O)(c1ccccc1Cl)N1CCC(N2CCCC(O)(c3ccc(Cl)cc3)CC2)CC1 (stereo unspecified)
